Bioassay records: PubChem BioAssay, several laboratories
Cl transport mod = KCC2 (human) Cl- transport modulation | Q9H2X9 | KCC2 cells, thallium flux FluoZin-2 fluorescence | B-score of Tl+ flux slope (higher = more flux/activation; lower = inhibition) at 10 µM | actives 2.2% (n = 190,000);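 active = thallium flux slope and its plate-corrected score both differing from the plate sample mean at a set confidence after two filtering rounds, in either direction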;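 also: slope of fluorescence scaled to starting intensity during 10 to 20 s after thallium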
KCNQ1 block = inhibitors of human KCNQ1 potassium channel; P51787; CHO-K1 KCNQ1, FluxOR thallium flux fluorescence; active compounds read high; B-score at 10 µM; actives 1.3% (n = 310,000);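 active = compounds whose thallium flux B-score, printed positive for inhibition, exceeds three library SD while starting fluorescence stays within three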;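 also: channel opened by potassium depolarization with thallium stimulus after 20 min compound exposure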
KCNK3 inh = human KCNK3 channel inhibition, primary screen. O14649. CHO-KCNK3 thallium flux, FluxOR fluorescence; active compounds read low. B-score at 10 µM. actives 0.84% (n = 340,000). AID 602410;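 active = B-score under library mean minus 4 SD, starting fluorescence ratio at most library mean plus 5 SD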;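 also: more negative B-score means stronger inhibition of thallium flux through KCNK3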
Target sequence (O14649 whole entry, looked up): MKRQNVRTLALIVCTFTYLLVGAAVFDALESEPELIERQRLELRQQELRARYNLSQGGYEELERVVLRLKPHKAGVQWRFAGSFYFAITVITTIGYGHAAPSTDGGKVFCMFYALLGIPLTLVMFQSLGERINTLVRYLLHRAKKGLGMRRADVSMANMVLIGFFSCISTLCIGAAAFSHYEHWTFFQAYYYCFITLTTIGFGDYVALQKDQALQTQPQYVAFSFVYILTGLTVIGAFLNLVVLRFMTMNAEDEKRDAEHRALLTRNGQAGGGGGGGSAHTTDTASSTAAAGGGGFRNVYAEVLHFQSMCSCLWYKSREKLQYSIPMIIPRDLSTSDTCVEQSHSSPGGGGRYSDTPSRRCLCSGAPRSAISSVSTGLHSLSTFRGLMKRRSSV
hERG rescue = hERG (human) protection from proarrhythmic block | activation (rescue from dofetilide block), less the hit threshold, % at 10 µM | CHO-hERG, FluxOR thallium flux, dofetilide IC70 present | Q12809 | actives 0.51% (n = 310,000);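 active = activation above the mean of controls blocked by dofetilide plus 5 SD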;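 also: thallium influx through hERG after potassium depolarization seen as dye fluorescence rise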
KCNK9 block = blocks the human KCNK9 two-pore domain potassium channel; Q9NPC2; HEK293 KCNK9, FluxOR thallium flux fluorescence; active compounds read low; B-score at 10 µM; actives 1.2% (n = 310,000); AID 488922;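 active = ratio B-score over 3 SD below the library mean, with starting fluorescence within 5 SD of its mean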;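 also: negative B-score means less thallium flux so channel inhibition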
Target sequence (Q9NPC2 whole entry, looked up, the tested form may be a part): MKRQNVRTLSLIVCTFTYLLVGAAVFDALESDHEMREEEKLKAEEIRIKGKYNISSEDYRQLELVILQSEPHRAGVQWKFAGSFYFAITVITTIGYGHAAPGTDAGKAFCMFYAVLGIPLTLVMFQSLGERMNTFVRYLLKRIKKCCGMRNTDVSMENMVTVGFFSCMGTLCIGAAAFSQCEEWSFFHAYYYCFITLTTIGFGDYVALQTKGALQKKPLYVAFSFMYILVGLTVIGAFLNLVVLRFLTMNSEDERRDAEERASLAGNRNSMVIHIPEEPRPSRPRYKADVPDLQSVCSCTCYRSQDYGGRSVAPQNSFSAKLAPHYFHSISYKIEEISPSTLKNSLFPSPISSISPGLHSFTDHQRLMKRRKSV
KCNQ1 act = potentiates or activates the human KCNQ1 potassium channel. CHO-K1 KCNQ1, thallium flux FluxOR fluorescence; active compounds read high. AID 2648. B-score at 10 µM. P51787. actives 0.35% (n = 310,000);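 active = fluorescence ratio B-score, a plate-corrected score, at least three library SD, with initial intensity B-score within 5 SD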
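Test system: CHO-K1 cells stably expressing KCNQ1 / Medium: assay buffer / Also added: depolarizing K+/Tl+ stimulus, K2SO4 and Tl2SO4 each 12.5 mM in 5x stock / Incubation: 90 min dye loading and 20 min compound exposure, both at room temperature / Signal: thallium influx via FluxOR fluorescence, kinetic imaging / Evaluation: B score of baseline-normalized fluorescence ratio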
KCC2 secondary = confirmation of human KCC2 transport modulators. actives 15% (n = 3,700). shares compounds with Cl transport mod. HEK293-KCC2, thallium flux, FluoZin2 fluorescence; active compounds read high. AID 1713. normalised thallium flux (F/F0 slope) at 10 µM;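 active = thallium flux slope above the same plate's solvent-only control mean plus 3 SD; inconclusive = the two replicate wells disagree; inactive = no significant difference from solvent-only control wells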
KCC2 bumet counter = thallium flux despite bumetanide block in KCC2 cells, secondary assay 3; shares compounds with Cl transport mod; HEK293-KCC2 + bumetanide/ouabain, thallium flux FluoZin2; active compounds read high; normalized thallium flux at 10 µM; actives 49% (n = 3,700); AID 1714;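 active = thallium entry rate above the same plate's blocked-transporter control wells by more than 3 SD; inconclusive = the two repeat wells disagree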;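 also: raw slope of fluorescence over initial fluorescence between 10 and 20 s after thallium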
KCC2 sec2 = KCC2 (human) modulation, second secondary assay | normalized thallium flux at 10 µM | actives 23% (n = 3,700) | shares compounds with Cl transport mod | HEK293-KCC2, thallium flux FluoZin2 fluorescence; actives lie on both sides; F/F0 rise rate, 10–20 s post-thallium;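 active = thallium flux slope more than 3 SD above or below the plate's solvent-only control mean, mostly below; inconclusive = the two repeat wells disagreed; inactive = no significant shift from solvent-only controls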;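 also: raw slope with 0.1% DMSO as baseline and bumetanide as block control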
HEK293 Tl flux = counter-screen for KCC2 modulators: effect in parental HEK293 cells; shares compounds with Cl transport mod; thallium flux FluoZin2, ouabain; baseline-ratio fluorescence slope, 10–20 s after thallium; thallium flux rate (normalised fluorescence) at 10 µM; actives 46% (n = 3,700);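 active = thallium flux rate significantly above the same plate's solvent-only control wells, beyond their mean plus 3 SD; inconclusive = the two replicate wells gave conflicting results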
KCC2 retest ouab = KCC2 (human) modulation, ouabain retest; shares compounds with Cl transport mod; HEK293-KCC2, thallium flux FluoZin2 fluorescence; bidirectional: low = inhibitor, high = activator; raw Tl+ flux slope (below DMSO = inhibition, above = activation) at 10 µM; actives 48% (n = 3,700); AID 1717;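 active = thallium flux slope beyond 3 SD from same-plate DMSO control mean in most replicates, usually higher, sometimes lower; inconclusive = repeat tests gave conflicting results; inactive = no significant difference from controls in most replicates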;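 also: slope of initial-normalized fluorescence between seconds 10 and 20 after thallium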
HEK counter2 = counter-screen for KCC2 modulators: effect in parental HEK293 cells; AID 1718; thallium flux FluoZin-2 fluorescence slope; thallium flux slope at 10 µM; actives 33% (n = 3,700); shares compounds with Cl transport mod;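 active = thallium flux slope above the same plate's solvent-control mean plus 3 SD in both duplicate wells; inconclusive = duplicate wells that disagreed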;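 also: run without ouabain in cells lacking the KCC2 cotransporter; slope of fluorescence scaled to its starting value between 10 and 20 s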
An asterisk follows results filed as active; i = inactive; ? = inconclusive; . = no result shown. Only some compounds are listed: those with a hit (about 4.1% of all), similar ones and a draw of the others.

SMILES	Cl transport mod	KCNQ1 block	KCNK3 inh	hERG rescue	KCNK9 block	KCNQ1 act	KCC2 secondary	KCC2 bumet counter	KCC2 sec2	HEK293 Tl flux	KCC2 retest ouab	HEK counter2
CCCCCN1CC(=O)N2C(C)c3[nH]c4ccccc4c3C[C@H]2C1=O (stereo partly drawn)	.	i	i	-10	i	i	.	.	.	.	.	.
CCOC(=O)c1sc(NC(=O)CSc2nnnn2-c2ccccc2)nc1C	0.54	i	i	-9	i	i	.	.	.	.	.	.
O=CN1CCN(C(=O)CN2C(=O)c3ccccc3C2=O)CC1	6.3*	i	i	-7	i	i	0.0059	?	0.027	0.0081	0.018	0.01
Cc1cc(C)nc(NC(=O)/C=C/c2cccs2)c1	.	i	i	-1	i	i	.	.	.	.	.	.
CSc1sc(C(=O)O)c2c1C(=O)CCC2	-4*	i	i	-8	i	i	0.0099	?	0.035	0.0076	0.023	0.011
CC1CC(C)CN(CC(=O)Nc2cc(S(=O)(=O)N3CCOCC3)ccc2N2CCCC2)C1 (stereo not drawn)	.	.	i	.	.	.	.	.	.	.	.	.
COc1ccc(C(C(=O)NC2CCCC2)N(C(=O)c2ccco2)c2cc3c(cc2C(C)=O)OCO3)cc1 (stereo not drawn)	.	i	i	-5	i	i	.	.	.	.	.	.
CCOC(=O)CC1Sc2ccccc2NC1=S (stereo not drawn)	6.9*	i	i	-11	i	i	0.011	0.024*	0.036	?	0.031*	?
CCSC1=N/C(=C/c2ccsc2)C(=O)N1c1ccccc1	-4.7*	i	i	-10	i	i	0.0093	0.0062	0.034	0.0071	0.022	0.011
O=C(NC(=S)Nc1cccc([N+](=O)[O-])c1)c1ccccc1	12*	i	i	-1	i	i	0.0093	0.03*	0.033	?	0.024	?
COc1cccc(C(=O)Nc2nnc(-c3ccc(F)cc3)o2)c1	15*	i	i	-8	i	i	0.0096*	0.05*	0.047*	0.035*	0.047*	0.023*
Cc1noc(C)c1CSCC(=O)Nc1cc(C(F)(F)F)ccc1N1CCCCC1	.	i	i	-10	i	i	.	.	.	.	.	.
O=C(c1ccc(S(=O)(=O)N2CCCCCC2)cc1)N1CCN(c2ccccc2)CC1	.	i	i	-4	i	i	.	.	.	.	.	.
CC(C)(C)OC(=O)N[C@@H](C(=O)OC(C)(C)C)c1ccc(Br)cc1	.	.	i	.	.	.	.	.	.	.	.	.
C=CCS/C(=N\n1cnc2ccccc2c1=O)N1CCCCC1	-0.69	i	i	-3	i	i	.	.	.	.	.	.
S=c1[nH]nc(-c2ccco2)n1/N=C/c1ccccn1	0.9	i	.	-11	i	i	.	.	.	.	.	.
CCC(CC)C(=O)Nc1nnc(S(=O)(=O)N2c3ccccc3CC2C)s1 (stereo not drawn)	.	i	i	-1	i	i	.	.	.	.	.	.
COc1ccc(CC(=O)Nc2ccc(-c3csc(C)n3)cc2)cc1	-0.31	i	i	-4	i	i	.	.	.	.	.	.
CCOc1cc(Br)ccc1S(=O)(=O)NCc1ccccc1	.	i	i	-11	i	i	0.007	0.0051	0.024*	0.0074	0.016*	0.01
Cc1cc(-c2n[nH]c(=S)n2/N=C/C(Cl)=C/c2ccccc2)n[nH]1	4.9*	i	i	-6	i	i	0.0093	0.013*	0.037	?	0.02	0.011
CCOC(=O)NNc1ccc2nonc2c1[N+](=O)[O-]	13*	i	i	0	i	i	0.007	0.013*	0.033	0.013*	0.024*	0.013*
O=c1[nH]c(CSc2ncnc3sc(-c4ccccc4)cc23)nc2ccccc12	27*	i	i	-5	i	i	0.0069	0.024*	0.031	0.021*	0.032*	0.014*
Cn1c(-c2ccc3c(c2)OCO3)cnc1NCc1ccccc1	0.63	i	i	-22	i	i	.	.	.	.	.	.
CCc1nnc(NC(=O)C2CCCN(S(=O)(=O)c3ccccc3)C2)s1 (stereo not drawn)	.	i	i	-5	i	i	?	0.0054	0.03	0.0071	0.019	0.01
COCC(=O)Oc1c(Sc2ccccc2[N+](=O)[O-])c(C)nn1C(C)(C)C	.	i	i	-27	i	i	.	.	.	.	.	.
SMILES	Cl transport mod	KCNQ1 block	KCNK3 inh	hERG rescue	KCNK9 block	KCNQ1 act	KCC2 secondary	KCC2 bumet counter	KCC2 sec2	HEK293 Tl flux	KCC2 retest ouab	HEK counter2
O=C(CCn1c(=O)oc2ccccc21)N1CCc2ccccc21	.	i	i	-7	i	i	0.0077	0.0065	0.028	0.0068	?	0.0095
COc1cccc(C(=O)Nc2nnc(-c3cccs3)o2)c1	5.3*	i	i	-10	i	i	0.0065	0.023*	0.034	0.018*	0.029*	0.016*
CNc1nc(-c2ccccc2)nnc1C(F)(F)F	0.44	i	i	-10	i	i	.	.	.	.	.	.
COC(=O)c1ccccc1S(=O)(=O)N1CCC(C(=O)OC(C)C(=O)N(C)Cc2ccccc2)CC1 (stereo not drawn)	.	.	i	.	.	.	.	.	.	.	.	.
CC1(C)CC(=O)C(C(=O)CCCCC(=O)C2C(=O)CC(C)(C)CC2=O)C(=O)C1	4.4*	i	i	-2	i	i	0.01	0.006	0.035	0.0085	0.02	0.011
CC(=Nc1ccccc1)c1sc2ccccc2c1O	-0.9	i	i	-13	i	i	.	.	.	.	.	.
O=C(NC(=S)Nc1ccc(N2CCOCC2)cc1)c1cncc(Br)c1	5.5*	i	i	-5	i	i	0.0091	0.019*	0.036	?	0.026*	0.013
CCO[C@@H]1OC(C(N)=O)=C[C@H](C2CC2)[C@H]1CCCO	.	i	i	0	i	i	.	.	.	.	.	.
